Test results taken from ChEMBL document CHEMBL1123641, “Antiulcer agents. 2. Gastric antisecretory, cytoprotective, and metabolic properties of substituted imidazo[1,2-a]pyridines and analogues” (J Med Chem, 1987).
Activity calls are given as the source filed them. The rule behind the calls is not given here.

Legend:
[1] = system: Canis familiaris; experiment: Antisecretory activity in histamine stimulated dogs at 1 mg/kg dose administered intravenously; format: functional; details: Canis lupus familiaris, route intravenous
How it was run: (§1)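 Adult mongrel dogs with surgically prepared Heidenhain pouches, acid secretion stimulated with histamine. Compound given intravenously (0.1-5 mg/kg range). Acid output reduction is expressed relative to the nondrug-treated control value in the same animal, each dog serving as its own control. Unless noted otherwise, one dog per compound. ED50 is the iv dose reducing acid output to 50% of control.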

[2] = system: Canis familiaris; experiment: Antisecretory activity in histamine stimulated dogs at 2 mg/kg dose administered intravenously; format: functional; details: Canis lupus familiaris, route intravenous; how it was run: as §1
[3] = system: Canis familiaris; experiment: Antisecretory activity in histamine stimulated dogs at 8 mg/kg dose administered orally; format: functional; details: Canis lupus familiaris, route oral
How it was run: (§2)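 Heidenhain pouch mongrel dogs, histamine-stimulated acid secretion. Compound given orally at 2–8 mg/kg. Reduction in acid output is relative to the same animal's own nondrug control, since histamine response depends on pouch size. Usually a single dog per compound. Oral ED50 is the dose reducing acid output to 50% of control.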

[4] = species: Rattus norvegicus; experiment: Cytoprotective activity in rats against the ethyl alcohol stimulated ulcers measured as effective dose; format: functional
How it was run: (§3)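 Rats were dosed orally at 1–30 mg/kg, 30 min before an oral challenge of absolute ethanol. Ethanol-induced gastric lesions were scored 1 h later, and an effective dose was estimated.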

[5] = system: Rattus norvegicus; experiment: Antisecretory activity in pylorus ligated rats at a 40 mg/kg dose administered intraperitoneally; format: functional; details: ip, route intraperitoneal
How it was run: (§4)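 Pylorus-ligated rats, six per compound and eight controls. Compound given intraperitoneally at 40 mg/kg at the time of ligation. Reduction in acid output measured over 4 h.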

[6] = system: Canis familiaris; experiment: Antisecretory activity in histamine stimulated dogs at 0.1 mg/kg dose administered intravenously; format: functional; details: Canis lupus familiaris, route intravenous; how it was run: as §1
[7] = system: Canis familiaris; experiment: Antisecretory activity in histamine stimulated dogs at 2 mg/kg dose administered orally; format: functional; details: Canis lupus familiaris, route oral; how it was run: as §2
[8] = system: Canis familiaris; experiment: Antisecretory activity in histamine stimulated dogs at 4 mg/kg dose administered orally; format: functional; details: Canis lupus familiaris, route oral; how it was run: as §2
[9] = system: Rattus norvegicus; experiment: Antisecretory activity in pylorus ligated rats at 40 mg/kg dose administered intraperitoneal; format: functional; details: ip; how it was run: as §4
[10] = system: Rattus norvegicus; experiment: Antisecretory activity in pylorus ligated rats at 40 mg/kg dose administered intraperitoneally; details: ip
[11] = species: Rattus norvegicus; experiment: Cytoprotective activity in rats against the ethyl alcohol stimulated ulcers measured as effective dose; In active; format: functional, organism-based; how it was run: as §3
[12] = system: Canis familiaris; experiment: Antisecretory activity in histamine stimulated dogs at 5 mg/kg dose administered intravenously; format: functional; details: Canis lupus familiaris; route intravenous; how it was run: as §1
[13] = system: Canis familiaris; experiment: Antisecretory activity in histamine stimulated dogs at 5 mg/kg dose administered orally measured as 50% effective concentration; format: functional; details: Canis lupus familiaris, route oral; how it was run: as §2
[14] = system: Canis familiaris; experiment: percentage inhibition of acid secretion in histamine stimulated dogs at a dose of 0.2 mg/kg; format: functional; details: Canis lupus familiaris
[15] = system: Canis familiaris; experiment: percentage inhibition of acid secretion in histamine stimulated dogs at a dose of 0.4 mg/kg; format: functional; details: Canis lupus familiaris
[16] = system: Canis familiaris; experiment: Antisecretory activity in histamine stimulated dogs at 5 mg/kg dose administered orally; format: functional; details: Canis lupus familiaris; route oral; how it was run: as §2
[17] = system: Canis familiaris; experiment: percentage inhibition of acid secretion in histamine stimulated dogs at a dose of 0.05 mg/kg; format: functional; details: Canis lupus familiaris
[18] = system: Canis familiaris; experiment: Antisecretory activity in histamine stimulated dogs following 5 mg/kg i.v. administration.; format: functional; details: Canis lupus familiaris, route intravenous; how it was run: as §1
[19] = system: Canis familiaris; experiment: The intravenous dose of cimetidine required to reduce acid output to 50% of control value in histamine stimulated dogs; details: Canis lupus familiaris
[20] = system: Canis familiaris; experiment: The oral dose of cimetidine required to reduce acid output to 50% of control value in histamine stimulated dogs; details: Canis lupus familiaris
[21] = species: Canis familiaris; details: Canis lupus familiaris
[22] = species: Rattus norvegicus; experiment: animal or person; details: Canis lupus familiaris, in Rattus norvegicus, ip, 4 h

Row | Structure (SMILES) | inhibition in vivo at 1 mg/kg [1] | inhibition in vivo at 2 mg/kg [2] | inhibition in vivo at 8 mg/kg [3] | ED50 [4] | inhibition in vivo at 40 mg/kg [5] | inhibition in vivo at 2 mg/kg [7] | inhibition in vivo at 4 mg/kg [8] | other results
1 | Nc1cnc2c(OCc3ccccc3)cccn12 | 49% | 81% | 43% | 9.1 mg/kg | 32% |  |  | 
2 | Cc1nc2c(OCc3cccs3)cccn2c1N |  | 77% | 86% | 5 mg/kg | 70% | 30% | 80% | inhibition in vivo at 0.1 mg/kg [6]: 12%
3 | Cc1nc2c(OCc3ccc(Cl)cc3)cccn2c1N | 74% |  | 92% | 2.2 mg/kg | 66% | 32% | 81% | 
4 | Cc1nc2cccc(CCc3ccccc3)n2c1N |  |  |  | 14 mg/kg |  |  |  | inhibition in vivo at 40 mg/kg [9]: 40%
5 | COc1c(C)nc2c(CCc3ccccc3)cccn12 |  | 0% |  | 20 mg/kg |  |  |  | inhibition in vivo at 40 mg/kg [10]: 45%
6 | CC(=O)Oc1c(C)nc2c(CCc3ccccc3)cccn12 |  | 6% |  |  | 64% |  |  | ED50 [11]: inactive
7 | Cc1ccn2c(CC#N)c(C)nc2c1OCc1ccccc1 | 74% | 90% | 59% | 13 mg/kg | 99% | 8% | 20% | ED50 [12]: 0.53 mg/kg; ED50 [13]: 7.8 mg/kg; inhibition in vivo at 0.2 mg/kg [14]: 1%; inhibition in vivo at 0.4 mg/kg [15]: 39%
8 | Cc1nc2c(OCc3ccccc3)cccn2c1N |  | 97% | 96% | 6 mg/kg | 99% | 50% | 74% | ED50 [12]: 0.1 mg/kg; ED50 [16]: 2 mg/kg; inhibition in vivo at 0.05 mg/kg [17]: 15%; inhibition in vivo at 0.2 mg/kg [14]: 41%; inhibition in vivo at 0.1 mg/kg [6]: 55%
9 | CCc1nc2c(OCc3ccccc3)cccn2c1N | 72% |  | 59% | 5.2 mg/kg | 83% |  |  | 
10 | Cc1nc2c(OCc3ccccc3)cccn2c1CC#N | 83% | 95% | 77% | 3 mg/kg | 98% | 20% | 42% | ED50 [12]: 0.09 mg/kg; ED50 at 5 mg/kg ([13]; dose 5 mg/kg): 4.4 mg/kg; inhibition in vivo at 0.1 mg/kg [6]: 49%; inhibition in vivo at 5 mg/kg [18]: 99%
11 | Cc1nc2c(OCc3ccccc3F)cccn2c1N |  | 93% | 93% | 6.6 mg/kg | 93% | 20% | 46% | 
12 | Cc1nc2c(CCc3ccccc3)cccn2c1N | 46% | 71% | 52% | 9 mg/kg | 47% | 19% | 41% | 
13 | CN/C(=N\CCSCc1nc[nH]c1C)NC#N [CIMETIDINE] |  |  |  |  |  |  |  | ED50 [19]: 0.66 mg/kg; ED50 [20]: 1.25 mg/kg; ED50 [21]: inactive; ED50 [22]: 26.1 mg/kg
14 | Cc1nc2c(OCc3ccccc3)nccn2c1N | 56% | 65% | 70% | 5 mg/kg | 79% | 63% | 69% | ED50 [12]: 0.8 mg/kg; ED50 [16]: 1.4 mg/kg; inhibition in vivo at 0.2 mg/kg [14]: 15%; inhibition in vivo at 0.4 mg/kg [15]: 41%
